Results published in ChEMBL document CHEMBL2429830, “Antimycobacterial labdane diterpenes from Leucas stelligera” (J Nat Prod, 2013).
Values after ≈ are worked out from the molar mass of the structure shown. Active and inactive are the calls of the source. No cut-off for these calls is given here.

How the values were obtained:
THP-1 [1] = experiment: Cytotoxicity against human THP1 cells assessed as growth inhibition at 100 ug/mL after 72 hrs by MTT assay relative to control; assay type: functional; settings: THP-1, 72 h, read-out: GI
In short: (§1)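 Viability by MTT (1 h, 37 °C), formazan taken up in 2-propanol 4 h, absorbance 490 nm against cell-free blank. Medium with matching DMSO served as 100% growth.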

[2] = tested on: Mycobacterium tuberculosis; experiment: Antimycobacterial activity against Mycobacterium tuberculosis H37Ra assessed as inhibition of cell viability measured on day 8 by XTT assay in presence of menadione; assay type: functional, organism-based; settings: 192 h
In short: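 H37Ra log-phase culture grown in M. pheli medium at 37 °C, sonicated, then seeded at about 10^5 cells/mL. Serial dilutions of DMSO-dissolved samples were tested, with isoniazid as positive control, at 37 °C in a CO2 incubator for 8 days. Viability was read by XTT (200 μM, 20 min) then menadione (60 μM, 40 min), OD470. IC50 and IC90 came from dose-response curves.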

Escherichia coli [3] = experiment: Antibacterial activity against Escherichia coli DH5[alpha] assessed as growth inhibition after 6 hrs; assay type: functional
[4] = tested on: Mycolicibacterium smegmatis; experiment: Antimycobacterial activity against Mycobacterium smegmatis MC2 155 assessed as inhibition of cell viability measured on day 3 by XTT assay in presence of menadione; assay type: functional; settings: str. MC2 155, 72 h
In short: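 M. smegmatis mc2 155 in microplate wells; on day 3, OD470 read as blank, then XTT (200 μM) added, shaken 1 min and held 20 min at 37 °C. Menadione (60 μM) was then added, mixed 1 min and held another 20 min at 37 °C before the final OD470 reading.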

MCF7 [5] = experiment: Cytotoxicity against human MCF7 cells assessed as growth inhibition at IC90 after 192 hrs by MTT assay relative to control; assay type: functional
In short: (§2)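 MCF-7 cells at ~10^5 cells/mL, 24 h adherence at 37 °C. MTT read-out: 1 h with MTT at 37 °C, then 2-propanol solubilization for 4 h, OD 490 nm versus cell-free wells. Growth expressed relative to DMSO-only controls (100%).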

[6] = tested on: Mycolicibacterium smegmatis; experiment: Antimycobacterial activity against Mycobacterium smegmatis MC2 155 assessed as inhibition of cell viability at IC90 measured on day 3 by XTT assay in presence of menadione relative to control; assay type: functional, str. MC2 155
MCF7 [7] = experiment: Cytotoxicity against human MCF7 cells assessed as growth inhibition at 100 ug/mL after 192 hrs by MTT assay relative to control; assay type: functional; settings: MCF7, 192 h, read-out: GI; in short: as §2
HepG2 [8] = experiment: Cytotoxicity against human HepG2 cells assessed as growth inhibition at 100 ug/mL after 120 hrs by MTT assay relative to control; assay type: functional; settings: HepG2, 120 h, read-out: GI
In short: (§3)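 MTT (10 μL of 5 mg/mL) added for 1 h at 37 °C. Formazan dissolved in 2-propanol for 4 h, read at 490 nm against cell-free blank. DMSO-carrier wells taken as 100% growth.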

HepG2 [9] = experiment: Cytotoxicity against human HepG2 cells assessed as growth inhibition at IC90 after 120 hrs by MTT assay relative to control; assay type: functional; in short: as §3
Escherichia coli [10] = experiment: Antibacterial activity against Escherichia coli DH5[alpha] assessed as growth inhibition at IC90 after 6 hrs relative to control; assay type: functional
THP-1 [11] = experiment: Cytotoxicity against human THP1 cells assessed as growth inhibition at IC90 after 72 hrs by MTT assay relative to control; assay type: functional; in short: as §1
[12] = tested on: Mycobacterium tuberculosis; experiment: Antimycobacterial activity against Mycobacterium tuberculosis H37Ra assessed as inhibition of cell viability at 100 ug/mL measured on day 8 by XTT assay in presence of menadione; assay type: functional, organism-based
In short: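 M. tuberculosis H37Ra (ATCC 25177) grown aerobically to log phase in M. pheli medium at 37 °C, 150 rpm, then sonicated 2 min. About 10^5 cells/mL, 250 μL per well, exposed to DMSO-dissolved samples at 100 μg/mL and incubated at 37 °C in a CO2 incubator. Day 8 read-out: OD470 blank, XTT 200 μM for 20 min, menadione 60 μM for 40 min, then OD470.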

HepG2 [13] = experiment: Cytotoxicity against human HepG2 cells assessed as growth inhibition after 120 hrs by MTT assay; assay type: functional; settings: HepG2, 120 h; in short: as §3
THP-1 [14] = experiment: Cytotoxicity against human THP1 cells assessed as growth inhibition after 72 hrs by MTT assay; assay type: functional; settings: THP-1, 72 h; in short: as §1
MCF7 [15] = experiment: Cytotoxicity against human MCF7 cells assessed as growth inhibition after 192 hrs by MTT assay; assay type: functional; settings: MCF7, 192 h
In short: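 MCF-7 cells at ~10^5 cells/mL, 24 h adherence at 37 °C. […] MTT read-out: 1 h with MTT at 37 °C, then 2-propanol solubilization for 4 h, OD 490 nm versus cell-free wells. Growth expressed relative to DMSO-only controls (100%).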

C=C[C@](C)(O)CC[C@@H]1[C@@]2(C)CCCC(C)(C)[C@H]2CC[C@@]1(C)O
inhibition of growth at 100 µg/mL (THP-1 [1]): 96.4% | IC50 [2]: 5.95 µg/mL

CO[C@H]1/C=C/O[C@@]2(C)Oc3c(C)c(O)c4c(O)c(c(/C=N/N5CCN(C)CC5)c(O)c4c3C2=O)NC(=O)/C(C)=C\C=C\[C@H](C)[C@H](O)[C@@H](C)[C@@H](O)[C@@H](C)[C@H](OC(C)=O)[C@@H]1C [RIFAMPIN]
IC90 (Escherichia coli [3]): 0.5 µg/mL (≈ 0.608 µM) | IC90 [4]: 0.2 µg/mL

NNC(=O)c1ccncc1 [ISONIAZID]
IC90 [2]: 0.055 µg/mL

C[C@@H]1CC[C@H]2C(C)(C)CCC[C@]2(C)[C@@]12CC[C@]1(CO[C@H](O)C1)O2
growth inhibition (GI) (MCF7 [5]): 28.98% | inhibition (INH) [6]: 47.83% | inhibition of growth at 100 µg/mL (THP-1 [1]): 21.7% | IC50 [2]: 5.55 µg/mL | IC90 [2]: 14.9 µg/mL | inhibition of growth at 100 µg/mL (MCF7 [7]): 42.4% | inhibition of growth at 100 µg/mL (HepG2 [8]): 14.4% | growth inhibition (GI) (HepG2 [9]): 6.92% | growth inhibition (GI) (Escherichia coli [10]): 23.15% | growth inhibition (GI) (THP-1 [11]): 8.18%

C[C@@H]1CC[C@H]2C(C)(C)CCC[C@]2(C)[C@@]1(O)CC/C(=C/CO)CO
growth inhibition (GI) (MCF7 [5]): 3.54% | inhibition (INH) [6]: 30.57% | inhibition of growth at 100 µg/mL (THP-1 [1]): 9.07% | IC50 [2]: 9.8 µg/mL | inhibition of growth at 100 µg/mL (MCF7 [7]): 3.54% | inhibition of growth at 100 µg/mL (HepG2 [8]): 21.5% | growth inhibition (GI) (HepG2 [9]): 21.48% | growth inhibition (GI) (Escherichia coli [10]): 11.47% | growth inhibition (GI) (THP-1 [11]): 9.07%

COc1cc(O)c2c(=O)cc(-c3ccc(O)c(OC)c3)oc2c1
inhibition [12]: inactive

CC(=O)O[C@H]1C(=O)[C@@]2(C)[C@H]([C@H](OC(=O)c3ccccc3)[C@]3(O)C[C@H](OC(=O)[C@H](O)[C@@H](NC(=O)c4ccccc4)c4ccccc4)C(C)=C1C3(C)C)[C@]1(OC(C)=O)CO[C@@H]1C[C@@H]2O [PACLITAXEL]
IC90 (HepG2 [13]): 78.9 µg/mL (≈ 92.4 µM) | IC90 (THP-1 [14]): 98.6 µg/mL (≈ 115 µM) | inhibition of growth at 100 µg/mL (THP-1 [1]): 82.5% | inhibition of growth at 100 µg/mL (MCF7 [7]): 86.7% | IC90 (MCF7 [15]): 107 µg/mL (≈ 125 µM) | inhibition of growth at 100 µg/mL (HepG2 [8]): 87.9%
